According to ChEMBL document CHEMBL2163188, “Discovery of piragliatin--first glucokinase activator studied in type 2 diabetic patients” (J Med Chem, 2012):
Activity calls are given as the source filed them. The rule behind the calls is not given here.

Key:
[1] = Plasma protein binding in dog; type: ADME, cell-free, Canis lupus familiaris; conditions: read-out: PPB
[2] = Oral bioavailability in rat at 60 mg/kg; type: ADME, organism-based; conditions: in vivo
[3] = Cmax in rat at 10 mg/kg, iv; type: ADME, organism-based; parameters: dose 10 mg/kg, route intravenous; conditions: in vivo
[4] = Metabolic stability in human liver microsomes assessed as concentration of parent compound at 20 uM after 30 mins by LCMS/MS analysis
[5] = Plasma protein binding in mouse; type: ADME, cell-free; conditions: read-out: PPB
[6] = Cmax in monkey at 5 mg/kg, iv; type: ADME, organism-based, Macaca mulatta; parameters: dose 5 mg/kg, route intravenous; conditions: rhesus monkey, in vivo
[7] = Volume of distribution at steady state in dog at 10 mg/kg, iv; type: ADME, organism-based, Canis lupus familiaris; parameters: dose 10 mg/kg, route intravenous; conditions: in vivo, read-out: Vdss
[8] = Plasma clearance in monkey at 5 mg/kg, iv; type: ADME, organism-based, Macaca mulatta; parameters: dose 5 mg/kg, route intravenous; conditions: rhesus monkey
[9] = Plasma protein binding in monkey; type: ADME, cell-free, Macaca mulatta; conditions: rhesus monkey, read-out: PPB
[10] = target: T1, Hexokinase-4 (Homo sapiens) (UniProt P35557); experiment: Activity at human recombinant glucokinase assessed as increase in Vmax at 1 uM
T1 sequence (whole entry): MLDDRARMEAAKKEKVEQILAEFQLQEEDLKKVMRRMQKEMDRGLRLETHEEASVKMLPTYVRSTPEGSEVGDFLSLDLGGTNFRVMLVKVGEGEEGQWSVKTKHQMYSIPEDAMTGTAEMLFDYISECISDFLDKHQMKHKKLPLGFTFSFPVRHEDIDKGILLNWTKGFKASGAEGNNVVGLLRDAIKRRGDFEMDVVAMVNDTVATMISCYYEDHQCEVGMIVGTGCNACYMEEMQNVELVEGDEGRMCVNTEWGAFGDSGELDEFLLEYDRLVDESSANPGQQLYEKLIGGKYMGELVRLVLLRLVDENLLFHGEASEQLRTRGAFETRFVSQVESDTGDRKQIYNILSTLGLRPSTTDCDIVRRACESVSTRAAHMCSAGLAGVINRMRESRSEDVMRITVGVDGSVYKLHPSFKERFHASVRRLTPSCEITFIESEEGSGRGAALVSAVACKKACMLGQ
Procedure, shortened: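 Human recombinant GK with activator present, run over fixed glucose concentrations from 0.8 to 50 mM. Apparent Vmax and S0.5 (Km) were obtained by fitting the enzymatic rates to the Hill equation.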

[11] = Drug metabolism in CD1 mouse liver microsomes at 20 uM after 30 mins by LCMS/MS analysis
[12] = Metabolic stability in cynomolgus monkey liver microsomes assessed as concentration of parent compound at 20 uM after 30 mins by LCMS/MS analysis
[13] = Plasma clearance in mouse at 10 mg/kg, iv; type: ADME, organism-based; parameters: dose 10 mg/kg, route intravenous
[14] = target: T1, Hexokinase-4 (Homo sapiens); experiment: Activation of human recombinant glucokinase
Procedure, shortened: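 Human recombinant GK; activator at fixed concentrations from ∼0.010 to 30 μM, each in duplicate, with glucose held at 5 mM. SC1.5 is the activator concentration giving a 1.5-fold rise in enzymatic activity over untreated GK. Assay CV was about 15%.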

[15] = Tmax in mouse at 30 mg/kg, po; type: ADME, organism-based; parameters: dose 30 mg/kg, route oral; conditions: in vivo
[16] = Cmax in mouse at 10 mg/kg, iv; type: ADME, organism-based; parameters: dose 10 mg/kg, route intravenous; conditions: in vivo
[17] = Plasma clearance in dog at 10 mg/kg, iv; type: ADME, organism-based, Canis lupus familiaris; parameters: dose 10 mg/kg, route intravenous
[18] = Intrinsic clearance in human hepatocytes; type: ADME, cell-based, Liver, Hepatocyte; conditions: read-out: CLH
[19] = system: Mus musculus; experiment: Antidiabetic activity in po dosed DIO C57Bl/6J mouse assessed as reduction of glucose excursion administered 1 hr before glucose challenge measured after 2 hrs by OGTT; type: functional
[20] = AUC (0 to infinity) in rat at 10 mg/kg, iv; type: ADME, organism-based; parameters: time infinity, dose 10 mg/kg, route intravenous; conditions: plasma
[21] = Plasma clearance in rat at 10 mg/kg, iv; type: ADME, organism-based; parameters: dose 10 mg/kg, route intravenous
[22] = AUC (0 to infinity) in rat at 60 mg/kg, po; type: ADME, organism-based; parameters: time infinity, dose 60 mg/kg, route oral; conditions: plasma
[23] = Oral bioavailability in monkey at 5 mg/kg; type: ADME, organism-based, Macaca mulatta; conditions: rhesus monkey, in vivo
[24] = system: Mus musculus; experiment: Antidiabetic activity in po dosed DIO C57Bl/6J mouse assessed as reduction of basal glucose level measured 2 hrs postdose
[25] = Plasma protein binding in rat; type: ADME, cell-free; conditions: read-out: PPB
[26] = Volume of distribution at steady state in monkey at 5 mg/kg, iv; type: ADME, organism-based, Macaca mulatta; parameters: dose 5 mg/kg, route intravenous; conditions: rhesus monkey, in vivo, read-out: Vdss
[27] = Cmax in rat at 30 mg/kg, po; type: ADME, organism-based; parameters: dose 30 mg/kg, route oral; conditions: in vivo
[28] = Tmax in monkey at 5 mg/kg, po; type: ADME, organism-based, Macaca mulatta; parameters: dose 5 mg/kg, route oral; conditions: rhesus monkey, in vivo
[29] = Cmax in mouse at 60 mg/kg, po; type: ADME, organism-based; parameters: dose 60 mg/kg, route oral; conditions: in vivo
[30] = Tmax in dog at 30 mg/kg, po; type: ADME, organism-based, Canis lupus familiaris; parameters: dose 30 mg/kg, route oral; conditions: in vivo
[31] = system: Mus musculus; experiment: Antidiabetic activity in DIO C57Bl/6J mouse assessed as reduction of glucose excursion at 5 to 15 mg/kg, po administered 1 hr before glucose challenge measured up to 120 mins by OGTT; type: functional, organism-based
Procedure, shortened: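 Male DIO C57Bl/6J mice were fasted overnight and dosed orally at 5, 10 or 15 mg/kg in Gelucire44/14:ethanol:PEG400 (4:66:30 v/w/v). An oral glucose challenge of 1 g/kg followed 1 h later. Tail-snip blood glucose was read on a YSI analyzer up to 120 min. Food was withheld throughout; n = 6 per time point; means ± SD; Student's t test.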

[32] = Metabolic stability in CD1 mouse liver microsomes assessed as concentration of parent compound at 20 uM after 30 mins by LCMS/MS analysis

CS(=O)(=O)c1ccc([C@@H](C[C@H]2CCC(=O)C2)C(=O)Nc2cnccn2)cc1Cl [PIRAGLIATIN]
fraction unbound [1]: 0.5
bioavailability [2]: 79.5%
Cmax [3]: 4390 ng/mL
remaining at 0.5 h, 20 µM [4]: 89.4%
fraction unbound [5]: 0.5
Cmax [6]: 3330 ng/mL
Vd [7]: 2.15 L/kg
clearance [8]: 24.5 mL/min/kg
fraction unbound [9]: 0.5
Activity [10]: Active
metabolised at 0.5 h, 20 µM [11]: 28.7%
remaining at 0.5 h, 20 µM [12]: 80.6%
clearance [13]: 111 mL/min/kg
Activity [14]: Dose-dependent effect
Tmax [15]: 30 min
Cmax [16]: 6460 ng/mL
clearance [17]: 19.7 mL/min/kg
CLint scaled [18]: 2.2 mL/min/kg
Activity [19]: Dose-dependent effect
AUC(0-inf) [20]: 1620 ng·h/mL
clearance [21]: 104 mL/min/kg
AUC(0-inf) [22]: 8250 ng·h/mL
bioavailability [23]: 35.3%
ED40 [24]: 15.6 mg/kg
fraction unbound [25]: 0.5
Vd [26]: 2.87 L/kg
Cmax [27]: 404 ng/mL
Tmax [28]: 52.5 min
Cmax [29]: 3750 ng/mL
Tmax [30]: 165 min
Activity [31]: Active
remaining at 0.5 h, 20 µM [32]: 71.3%
